In ChEMBL document CHEMBL1828499, “Design and synthesis of inhibitors of noroviruses by scaffold hopping” (Bioorg Med Chem, 2011):

Tests used:
Norovirus = assay: Antiviral activity against Norovirus infected in human HG23 cells assessed as inhibition of viral replication after 24 hrs by qRT-PCR; assay type: functional; details: HG23, 24 h, read-out: ED50 (the source's name)
Summary of the method: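 HG23 cells (harbouring NV replicon), one day old and 80–90% confluent, exposed to each compound over 0 (mock-DMSO) to 20 μM. NV genome levels measured by qRT-PCR; ED50 for genome level taken at 24 hr post-treatment.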

[1] = Cytotoxicity against human HG23 cells after 48 hrs; assay type: cell-based; details: read-out: TD50
Summary of the method: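 HG23 cells (Norwalk virus replicon-harboring) exposed to each compound at 0 (mock-DMSO) to 320 μM for 48 hr; viability read with a cell cytotoxicity assay kit; median toxic dose (TD50) calculated.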

Compound	EC50 (Norovirus) [µM]	CC50 at 48 h [1] [µM]
O=C1NCCN1Cc1cccc(Oc2ccccc2)c1	8	95
CC(C)(C)OC(=O)CN1CCN(Cc2cccc(Oc3ccccc3)c2)C1=O	12	55
O=C(O)CN1CCN(Cc2cccc(Oc3ccccc3)c2)C1=O	> 20	–
O=C1N(CCN2CCOCC2)CCN1Cc1cccc(Oc2ccccc2)c1	16	120
O=C1N(CCN2CCN(CCN3CCN(Cc4cccc(Oc5ccccc5)c4)C3=O)CC2)CCN1Cc1cccc(Oc2ccccc2)c1	0.5	2.5
O=S1(=O)NCCCN1Cc1cccc(Oc2ccccc2)c1	> 20	–
O=C1NCCCN1Cc1cccc(Oc2ccccc2)c1	> 20	–
CC(C)(O)c1cn(Cc2cccc(Oc3ccccc3)c2)nn1	> 20	–
CCCCc1cn(Cc2cccc(Oc3ccccc3)c2)nn1	6	40
O=C(O)CCCc1cn(Cc2cccc(Oc3ccccc3)c2)nn1	> 20	–
C[Si](C)(C)c1cn(Cc2cccc(Oc3ccccc3)c2)nn1	7	30
c1ccc(Oc2cccc(Cn3ccnn3)c2)cc1	10	100
c1ccc(Oc2cccc(Cc3nn[nH]n3)c2)cc1	> 20	–
Cn1nnc(Cc2cccc(Oc3ccccc3)c2)n1	> 20	–
c1ccc(Oc2cccc(Cn3ccnc3)c2)cc1	8	35
O=C1CN(Cc2cccc(Oc3ccccc3)c2)S(=O)(=O)N1	> 20	–
